Reference: ChEMBL document CHEMBL4145675, “2-Phenylquinoline S. aureus NorA Efflux Pump Inhibitors: Evaluation of the Importance of Methoxy Group Introduction” (J Med Chem, 2018)
Values after ≈ are worked out from the molar mass of the structure shown. Active and inactive are the calls of the source. The calls are words filed in the database; no cut-off is given here.

Legend:
[1] = target: T1, Quinolone resistance protein NorA (Staphylococcus aureus) (UniProt P0A0J7); assay: Inhibition of NorA in Staphylococcus aureus SA-1199B expressing GrlA A116E mutant assessed as reduction in EtBr efflux at 50 uM incubated for 5 mins by fluorescence based assay
T1 sequence (whole entry): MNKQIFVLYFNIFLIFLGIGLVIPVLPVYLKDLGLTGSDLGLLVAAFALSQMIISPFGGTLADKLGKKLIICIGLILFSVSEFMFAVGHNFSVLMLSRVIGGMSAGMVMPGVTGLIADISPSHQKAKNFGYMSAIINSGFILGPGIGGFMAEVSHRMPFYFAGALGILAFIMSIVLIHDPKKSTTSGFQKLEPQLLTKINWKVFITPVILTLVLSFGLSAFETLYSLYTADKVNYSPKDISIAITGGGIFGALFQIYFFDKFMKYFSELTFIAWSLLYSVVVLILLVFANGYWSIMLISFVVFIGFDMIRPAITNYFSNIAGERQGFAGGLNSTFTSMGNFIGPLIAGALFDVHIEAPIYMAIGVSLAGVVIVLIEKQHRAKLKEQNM
How it was run: (§1)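 Cells were grown overnight in cation-supplemented Mueller-Hinton broth at 35 °C and subcultured to OD600 0.7–0.8. They were loaded at OD600 0.8 with 25 µM EtBr plus 100 µM CCCP (final) for 20 min at room temperature. Cells were then resuspended in fresh broth with or without compound, 50 µM for the single-point screen or a concentration series for IC50. Fluorescence (ex 485/em 645 nm) was read for 5 min. Inhibition was calculated from the fluorescence decrease versus untreated cells. Biological triplicate, each run twice.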

[2] = target: Quinolone resistance protein NorA (Staphylococcus aureus, UniProt P0A0J7, A116E); assay: Inhibition of NorA in Staphylococcus aureus SA-1199B expressing GrlA A116E mutant assessed as reduction in EtBr efflux incubated for 5 mins by fluorescence based assay; how it was run: as §1
Staphylococcus aureus [3] = assay: Antimicrobial activity against Staphylococcus aureus SA-1199B expressing wild type norA and co-expressing GrlA A116E mutant by microdilution method; format: organism-based; settings: in vivo
How it was run: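 CLSI broth microdilution MIC of the compound alone. Strains: SA-K1902 (norA deleted), SA-K2378 (SA-K1902 carrying norA plus its promoter on multicopy plasmid pCU1), SA-1199B (norA overexpressing, GrlA A116E).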

[4] = target: T1, Quinolone resistance protein NorA (Staphylococcus aureus); assay: Inhibition of NorA in Staphylococcus aureus SA-1199B expressing GrlA A116E mutant assessed as minimal potentiating drug concentration causing 8 fold reduction in ciprofloxacin MIC by microdilution method based Checkerboard assay
Staphylococcus aureus [5] = assay: Synergistic potentiation of ciprofloxacin-induced antimicrobial activity against wild type Staphylococcus aureus ATCC 25923 at 0.78 to 100 ug/ml by microdilution method based Checkerboard assay; format: functional, organism-based
Staphylococcus aureus [6] = assay: Synergistic potentiation of ciprofloxacin-induced antimicrobial activity against Staphylococcus aureus SA-1199 at 0.78 to 100 ug/ml by microdilution method based Checkerboard assay; format: functional, organism-based
[7] = target: T1, Quinolone resistance protein NorA (Staphylococcus aureus); assay: Inhibition of NorA in Staphylococcus aureus SA-1199B expressing GrlA A116E mutant assessed as synergistic potentiation of ciprofloxacin-induced antimicrobial activity at 0.78 to 100 ug/ml by microdilution method based Checkerboard assay
Staphylococcus aureus [8] = assay: Antimicrobial activity against Staphylococcus aureus ATCC 25923 by microdilution method; format: organism-based; settings: in vivo
How it was run: (§2)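 Broth microdilution MIC per CLSI guidelines. ATCC 25923 is norA wild-type. SA-1199B overexpresses norA and carries an A116E GrlA substitution.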

Staphylococcus aureus [9] = assay: Antimicrobial activity against Staphylococcus aureus SA-1199B expressing wild type norA by microdilution method; format: organism-based; settings: in vivo; how it was run: as §2

In the case of `CCCOc1ccc(-c2cc(OCCN(CC)CC)c3cccc(OC)c3n2)cc1`, the inhibition [1] is reported as 83.1%, the IC50 [2] is reported as 13.7 µM and the MIC (Staphylococcus aureus [3]) is reported as 245 µM (≈ 100 µg/mL).

In the case of `CCCOc1ccc(-c2cc(OCCN3CCc4cc(OC)c(OC)cc4C3)c3cccc(OC)c3n2)cc1`, the inhibition [1] is reported as 65.5%.

Work on `CCCOc1ccc(-c2cc(OCCCN(C)C)c3cccc(OC)c3n2)cc1` yielded an inhibition [1] of 64.7%.

`CCCOc1ccc(-c2cc(OCCN3CCCCC3)c3cc(OC)c(OC)cc3n2)cc1` gave an inhibition [1] of 92.1%, an IC50 [2] of 3.9 µM and an MIC (Staphylococcus aureus [3]) of over 222 µM. The Activity [4] was 3.13 µg/mL, the “synergistic potentiation of ciprofloxacin activity” value (from here on “synergistic potentiation”) (Staphylococcus aureus [5]) was “Active” and the inhibition (Staphylococcus aureus [6]) was “Active”. For the same molecule, the inhibition [7] was “Active”, the MIC (Staphylococcus aureus [8]) was 100 µg/mL (≈ 222 µM) and the MIC (Staphylococcus aureus [9]) was over 100 µg/mL.

Molecule `CCCOc1ccc(-c2cc(O)c3ccc(OC)cc3n2)cc1` has an inhibition [1] of 55.7%.

`CCCOc1ccc(-c2cc(O)c3c(OC)cccc3n2)cc1` gave an inhibition [1] of 91.4%, an IC50 [2] of 4.1 µM and an MIC (Staphylococcus aureus [3]) of 40.4 µM (≈ 12.5 µg/mL).

With `CCCOc1ccc(-c2cc(OCCN3CCNCC3)c3cccc(OC)c3n2)cc1` the inhibition [1] was 100%, the IC50 [2] was 9.9 µM and the MIC (Staphylococcus aureus [3]) was over 237 µM. For the same molecule, the Activity [4] was 25 µg/mL, the “synergistic potentiation” value (Staphylococcus aureus [5]) was “Active” and the inhibition (Staphylococcus aureus [6]) was “Active”. The inhibition [7] was “Active”, the MIC (Staphylococcus aureus [8]) was over 100 µg/mL and the MIC (Staphylococcus aureus [9]) was over 100 µg/mL.

`CCCOc1ccc(-c2cc(OCCCl)c3ccc(OC)cc3n2)cc1` gave an inhibition [1] of 57.5%.

With `CCCOc1ccc(-c2cc(OCCN3CCc4cc(OC)c(OC)cc4C3)c3cc(OC)ccc3n2)cc1` the inhibition [1] was 33%.

`C=COc1cc(-c2ccc(OCCC)cc2)nc2c(OC)cccc12` was tested, and the inhibition [1] was 13.3%.

`CCCOc1ccc(-c2cc(OCCN3CCCCC3)c3cccc(OC)c3n2)cc1` was tested, and the inhibition [1] was 88.7%, the IC50 [2] was 11.9 µM and the MIC (Staphylococcus aureus [3]) was 238 µM (≈ 100 µg/mL).

`CCCOc1ccc(-c2cc(OCCCN(C)C)c3ccc(OC)cc3n2)cc1` was tested, and the inhibition [1] was 100%, the IC50 [2] was 4.3 µM and the MIC (Staphylococcus aureus [3]) was 232 µM (≈ 91.5 µg/mL). The Activity [4] was 6.25 µg/mL, the “synergistic potentiation” value (Staphylococcus aureus [5]) was “Active” and the inhibition (Staphylococcus aureus [6]) was “Active”. The inhibition [7] was “Active”, the MIC (Staphylococcus aureus [8]) was 100 µg/mL (≈ 253 µM) and the MIC (Staphylococcus aureus [9]) was 100 µg/mL (≈ 253 µM).

Molecule `CCCOc1ccc(-c2cc(OCCN3CCN(Cc4ccccc4)CC3)c3cc(OC)ccc3n2)cc1` has an inhibition [1] of 32%.

`CCCOc1ccc(-c2cc(OCCN3CCCCCC3)c3cc(OC)c(OC)cc3n2)cc1` was tested, and the inhibition [1] was 67.9%.

Molecule `CCCOc1ccc(-c2cc(OCCN3CCN(Cc4ccccc4)CC3)c3ccc(OC)cc3n2)cc1` has an inhibition [1] of 92.1%, an IC50 [2] of 7.3 µM and an MIC (Staphylococcus aureus [3]) of over 195 µM. The Activity [4] was over 100 µg/mL, the “synergistic potentiation” value (Staphylococcus aureus [5]) was “Active” and the inhibition (Staphylococcus aureus [6]) was “Active”. For the same molecule, the inhibition [7] was “Active”, the MIC (Staphylococcus aureus [8]) was over 100 µg/mL and the MIC (Staphylococcus aureus [9]) was over 100 µg/mL.

In the case of `CCCOc1ccc(-c2cc(OCCCl)c3cc(OC)ccc3n2)cc1`, the inhibition [1] is reported as 10.5%.

Molecule `CCCOc1ccc(-c2cc(OCCN3CCNCC3)c3cc(OC)ccc3n2)cc1` has an inhibition [1] of 84.4%, an IC50 [2] of 15.6 µM and an MIC (Staphylococcus aureus [3]) of 29.6 µM (≈ 12.5 µg/mL).

In the case of `CCCOc1ccc(-c2cc(OCCN3CCCCCC3)c3cccc(OC)c3n2)cc1`, the inhibition [1] is reported as 72.8%.

With `CCCOc1ccc(-c2cc(OCCN3CCCCCC3)c3cc(OC)ccc3n2)cc1` the inhibition [1] was 92.2%, the IC50 [2] was 8.1 µM and the MIC (Staphylococcus aureus [3]) was 28.7 µM (≈ 12.5 µg/mL). The Activity [4] was under 3.13 µg/mL, the “synergistic potentiation” value (Staphylococcus aureus [5]) was “Active” and the inhibition (Staphylococcus aureus [6]) was “Active”. The inhibition [7] was “Active”, the MIC (Staphylococcus aureus [8]) was 12.5 µg/mL (≈ 28.8 µM) and the MIC (Staphylococcus aureus [9]) was 25 µg/mL (≈ 57.5 µM).

`CCCOc1ccc(-c2cc(OCCCN(C)C)c3cc(OC)ccc3n2)cc1` was tested, and the inhibition [1] was 79.5%.

`CCCOc1ccc(-c2cc(OCCN3CCCCC3)c3c(OC)cccc3n2)cc1` gave an inhibition [1] of 83.4%, an IC50 [2] of 19.1 µM and an MIC (Staphylococcus aureus [3]) of 59.4 µM (≈ 25 µg/mL).

In the case of `CCCOc1ccc(-c2cc(OCCCl)c3cccc(OC)c3n2)cc1`, the inhibition [1] is reported as 6.8%.

Work on `CCCOc1ccc(-c2cc(O)c3cc(OC)c(OC)cc3n2)cc1` yielded an inhibition [1] of 79.2%.

For `CCCOc1ccc(-c2cc(OCCN3CCCCC3)c3c(OC)cc(OC)cc3n2)cc1`, the inhibition [1] was 49.7%.

Molecule `CCCOc1ccc(-c2cc(OCCN3CCCCCC3)c3c(OC)cc(OC)cc3n2)cc1` has an inhibition [1] of 74.1%.

Molecule `CCCOc1ccc(-c2cc(OCCN3CCCCCC3)c3c(OC)cccc3n2)cc1` has an inhibition [1] of 74.8%.
